Calls of active or inactive are those of the source.
How the values were obtained:
[1] = tested on: Rattus norvegicus; test: Toxicity in arthritic Wistar rat assessed as gastric ulcerogenic response at 10 mg/kg, po; assay type: organism-based, Stomach; parameters: dose 10 mg/kg, route oral; conditions: in vivo
Method in brief: (§1)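 Arthritis induced as for adjuvant model. Two days later rats fasted overnight, then dosed orally (10 ml/kg) or with vehicle; indomethacin 10 mg/kg po as positive control. Rats killed 4 h later, stomachs opened along greater curvature. Ulcer index taken as summed lesion length (mm) in gastric mucosa.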

[2] = tested on: Rattus norvegicus; test: Antiinflammatory activity against Freund's adjuvant-induced arthritis in Wistar rat assessed as reduction in paw height at 100 mg/kg, po; assay type: functional, organism-based; parameters: dose 100 mg/kg
Method in brief: (§2)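 Arthritis induced by Freund's adjuvant injected into right paw; after 3 days paw height, paw width and joint width re-measured (day 0) and rats randomised. Dosed once daily for 3 further days (days 1–3), orally at 10 ml/kg or ip at 2 ml/kg, in vehicle 10% DMSO/10% Tween 80/80% water. Measurements taken at baseline, day 0 and days 1–4, compared with vehicle group.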

[3] = tested on: Rattus norvegicus; test: Antiinflammatory activity against carrageenan-induced Wistar rat paw oedema at 100 mg/kg, po; assay type: functional, organism-based; parameters: dose 100 mg/kg
Method in brief: (§3)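 Overnight-fasted rats dosed orally (10, 50, 100 mg/kg/10 ml) or with vehicle before carrageenan injection into the footpad. Equal volume of saline injected into left hindpaw. Rats killed 4 h later and hind paws cut and weighed. Oedema taken as right minus left paw weight; means ± SEM versus vehicle.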

[4] = tested on: Rattus norvegicus; test: Antiinflammatory activity against Freund's adjuvant-induced arthritis in Wistar rat assessed as reduction in joint size at 100 mg/kg, po; assay type: functional, organism-based; parameters: dose 100 mg/kg; method in brief: as §2
[5] = tested on: Rattus norvegicus; test: Antiinflammatory activity against carrageenan-induced Wistar rat paw oedema at 50 mg/kg, po; assay type: functional, organism-based; parameters: dose 50 mg/kg; method in brief: as §3
[6] = tested on: Rattus norvegicus; test: Antiinflammatory activity against Freund's adjuvant-induced arthritis in Wistar rat assessed as reduction in paw width at 100 mg/kg, ip; assay type: functional, organism-based; parameters: dose 100 mg/kg; method in brief: as §2
[7] = tested on: Rattus norvegicus; test: Antiinflammatory activity against Freund's adjuvant-induced arthritis in Wistar rat assessed as reduction in paw height at 100 mg/kg, ip; assay type: functional, organism-based; parameters: dose 100 mg/kg; method in brief: as §2
[8] = tested on: Rattus norvegicus; test: Antiinflammatory activity against carrageenan-induced Wistar rat paw oedema at 10 mg/kg, po; assay type: functional, organism-based; parameters: dose 10 mg/kg; method in brief: as §3
[9] = tested on: Rattus norvegicus; test: Toxicity in arthritic Wistar rat assessed as gastric ulcerogenic response at 100 mg/kg, po; assay type: organism-based, Stomach; parameters: dose 100 mg/kg, route oral; conditions: in vivo; method in brief: as §1
[10] = tested on: Rattus norvegicus; test: Antiinflammatory activity against Freund's adjuvant-induced arthritis in Wistar rat assessed as reduction in joint size at 100 mg/kg, ip; assay type: functional, organism-based; parameters: dose 100 mg/kg; method in brief: as §2
[11] = tested on: Rattus norvegicus; test: Antiinflammatory activity against Freund's adjuvant-induced arthritis in Wistar rat assessed as reduction in paw width at 100 mg/kg, po; assay type: functional, organism-based; parameters: dose 100 mg/kg; method in brief: as §2
[12] = tested on: Rattus norvegicus; test: Antiinflammatory activity against Freund's adjuvant-induced arthritis in Wistar rat assessed as reduction in paw width at 50 mg/kg, po; assay type: functional, organism-based; parameters: dose 50 mg/kg; method in brief: as §2
[13] = tested on: Rattus norvegicus; test: Antinociceptive activity in Wistar rat assessed as increase in latency time at 100 mg/kg, ip; assay type: functional, organism-based; parameters: dose 100 mg/kg
Method in brief: (§4)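 Freund's adjuvant-arthritic rats given ip dosing (10 ml/kg) or vehicle once daily for 4 days. Hot-plate test the day after the last injection at 55 ± 0.5 °C, set for 15–18 s control latency. Latency to hind-paw licking or jump recorded, 60 s cut-off. Each rat tested twice, 30 min apart. Normal rats included as controls.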

[14] = tested on: Rattus norvegicus; test: Antiinflammatory activity against Freund's adjuvant-induced arthritis in Wistar rat assessed as reduction in paw height at 10 mg/kg, po; assay type: functional, organism-based; parameters: dose 10 mg/kg; method in brief: as §2
[15] = tested on: Rattus norvegicus; test: Antiinflammatory activity against Freund's adjuvant-induced arthritis in Wistar rat assessed as reduction in paw height at 50 mg/kg, po; assay type: functional, organism-based; parameters: dose 50 mg/kg; method in brief: as §2
[16] = tested on: Rattus norvegicus; test: Antiinflammatory activity against Freund's adjuvant-induced arthritis in Wistar rat assessed as reduction in joint width at 50 mg/kg, po; assay type: functional, organism-based; parameters: dose 50 mg/kg; method in brief: as §2
[17] = tested on: Rattus norvegicus; test: Antiinflammatory activity in Wistar rat assessed as reduction of carrageenan-induced paw oedema; assay type: functional, organism-based; method in brief: as §3
[18] = tested on: Rattus norvegicus; test: Antiinflammatory activity against Freund's adjuvant-induced arthritis in Wistar rat assessed as reduction in joint width at 10 mg/kg, po; assay type: functional, organism-based; parameters: dose 10 mg/kg; method in brief: as §2
[19] = tested on: Rattus norvegicus; test: Antinociceptive activity in Wistar rat assessed as increase in latency time at 50 mg/kg, ip; assay type: functional, organism-based; parameters: dose 50 mg/kg; method in brief: as §4
[20] = tested on: Rattus norvegicus; test: Antiinflammatory activity against Freund's adjuvant-induced arthritis in Wistar rat assessed as reduction in paw width at 10 mg/kg, po; assay type: functional, organism-based; parameters: dose 10 mg/kg; method in brief: as §2

Measured: Activity

COc1ccc2c(c1)c(CC(=O)O)c(C)n2C(=O)c1ccc(Cl)cc1 [INDOMETHACIN]
Toxic: [1]

FC(F)(F)c1ccnc(-n2nc3c(c2-c2ccccc2)CCCC3)n1
Non-toxic: [9]
active: [2] | [6] | [7]
inactive: [3] | [4] | [5] | [8] | [10] | [11]

FC(F)(F)c1ccc(-n2nc3c(c2-c2ccccc2)CCCC3)cc1
Non-toxic: [9]
active: [13] | [6] | [7] | [17] Dose-dependent effect | [10] | [19]
not listed: [1] | [3] | [5] | [8]
inactive: all other assays above

Source: ChEMBL document CHEMBL1147923, “Synthesis, docking studies and anti-inflammatory activity of 4,5,6,7-tetrahydro-2H-indazole derivatives” (Bioorg Med Chem, 2007)
